Measurements taken from ChEMBL document CHEMBL4680319, “Synthesis and evaluation of tiaprofenic acid-derived UCHL5 deubiquitinase inhibitors” (Bioorg Med Chem, 2021).
Active and inactive are the calls of the source. The rule behind the calls is not given here.

Assays:
[1] = target: T1, Ubiquitin carboxyl-terminal hydrolase isozyme L5 (Homo sapiens, UniProt Q9Y5K5); experiment: (§1) Inhibition of N-terminal His6-tagged recombinant human UCHL5 expressed in Escherichia coli BL21 (DE3) codon cells assessed as reduction in cleavage of Ubiquitin-Rhodamine110-glycine to Ubiquitin and Rhodamine110-glycine using Ub-Rho 110 as substrate incubated for 30 mins by fluorescence based assay
T1 sequence (Q9Y5K5 whole entry): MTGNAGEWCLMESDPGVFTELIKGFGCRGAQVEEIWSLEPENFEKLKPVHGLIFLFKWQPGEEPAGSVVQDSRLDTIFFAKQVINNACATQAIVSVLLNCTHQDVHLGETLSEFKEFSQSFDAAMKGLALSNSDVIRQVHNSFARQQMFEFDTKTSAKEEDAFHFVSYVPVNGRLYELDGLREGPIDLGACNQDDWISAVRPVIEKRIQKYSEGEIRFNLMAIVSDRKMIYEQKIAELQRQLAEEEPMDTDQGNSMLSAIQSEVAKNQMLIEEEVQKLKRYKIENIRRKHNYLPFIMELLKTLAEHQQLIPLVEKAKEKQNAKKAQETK
In short: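 His-tagged human UCHL5 from pET151 in E. coli BL21(DE3) codon+ RIL, Ni-NTA purified; 0.464 nM enzyme, 1 μM Ub-Rho in 50 mM Tris-HCl pH 7.5, 150 mM NaCl, 0.1 mg/ml ovalbumin, 0.5 mM EDTA, 2.5 mM DTT; started by enzyme addition.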

[2] = target: T2, Ubiquitin carboxyl-terminal hydrolase isozyme L5 (Homo sapiens) (UniProt Q9Y5K5); experiment: Potency index, ratio of (R)-tiaprofenic acid IC50 to test compound IC50 for inhibition of N-terminal His6-tagged recombinant human UCHL5 expressed in Escherichia coli BL21 (DE3) codon cells incubated for 30 mins by fluorescence based assay
T2 sequence (whole entry): T1 sequence (Q9Y5K5 whole entry)

[3] = species: Homo sapiens; experiment: as §1, with “[…] N-terminal GST/His6-tagged RPN13” for “expressed”, “substrate at 100 uM” for “substrate”, “assay relative to control” for “assay”
In short: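 UCHL5 (0.464 nM, His-tagged, Ni-NTA purified from E. coli) combined with separately expressed Rpn13 (915 nM); each derivative tested at 100 μM. Buffer 50 mM Tris-HCl pH 7.5, 150 mM NaCl, 0.1 mg/ml ovalbumin, 0.5 mM EDTA, 2.5 mM DTT. Reaction started with UCHL5; Ub-Rho 1 μM; fluorescence ex 485/em 535 nm read over 30 min at RT. n = 2 independent experiments.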

[4] = target: T2, Ubiquitin carboxyl-terminal hydrolase isozyme L5 (Homo sapiens); experiment: Inhibition of UCHL5 in human MDA-MB-231 cells assessed as reduction in enzyme-Ub-VS conjugation at 25 to 50 uM preincubated for 30 mins followed by incubation with Ub-VS for 11 mins in presence of Ub-VS by Western blot analysis; format: cell-based; conditions: dose 25-50 µM, time 41.0 min
In short: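 Lysate (20 μg protein) preincubated with inhibitor 30 min at RT in same buffer without detergent, then Ub-VS 1 μM for 11 min at RT; SDS quench, 12% SDS-PAGE, anti-UCHL5 and β-actin blot; 2 independent experiments.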

[5] = target: Ubiquitin carboxyl-terminal hydrolase isozyme L1 (Homo sapiens) (UniProt P09936); experiment: as §1, with “of” for “of N-terminal His6-tagged”, “N-terminal MET and His6-tagged UCHL1 (Gln2 to Ala223 residues)” for “UCHL5”, “coli” for “coli BL21 (DE3) codon cells”
In short: (§2)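 Commercial enzymes at UCHL1 1.2 nM or UCHL3 32 pM, with 1 μM Ub-Rho in 50 mM Tris-HCl pH 7.5, 150 mM NaCl, 0.1 mg/ml ovalbumin, 0.5 mM EDTA, 2.5 mM DTT.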

[6] = target: T3, Ubiquitin carboxyl-terminal hydrolase isozyme L1 (Homo sapiens, UniProt P09936); experiment: as above; in short: as §2
T3 sequence (P09936 whole entry): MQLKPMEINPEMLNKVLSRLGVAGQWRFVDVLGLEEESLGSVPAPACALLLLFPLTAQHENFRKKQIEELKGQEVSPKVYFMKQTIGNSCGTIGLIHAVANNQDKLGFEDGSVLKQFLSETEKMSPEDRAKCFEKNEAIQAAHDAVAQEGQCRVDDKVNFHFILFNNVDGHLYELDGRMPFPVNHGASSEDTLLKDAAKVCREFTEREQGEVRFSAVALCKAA

[7] = target: T4, Ubiquitin carboxyl-terminal hydrolase isozyme L3 (Homo sapiens) (UniProt P15374); experiment: (§3) Inhibition of recombinant human UCHL3 assessed as reduction in cleavage of Ubiquitin-Rhodamine110-glycine to Ubiquitin and Rhodamine110-glycine using Ub-Rho 110 as substrate incubated for 30 mins by fluorescence based assay; in short: as §2
T4 sequence (whole entry): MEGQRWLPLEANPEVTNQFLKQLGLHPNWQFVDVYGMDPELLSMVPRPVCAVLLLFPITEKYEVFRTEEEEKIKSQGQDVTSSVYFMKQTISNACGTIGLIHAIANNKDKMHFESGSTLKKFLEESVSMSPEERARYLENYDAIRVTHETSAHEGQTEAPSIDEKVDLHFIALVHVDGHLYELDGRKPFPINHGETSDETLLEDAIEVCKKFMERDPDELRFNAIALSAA

[8] = target: T5, Ubiquitin carboxyl-terminal hydrolase isozyme L3 (Homo sapiens, UniProt P15374); experiment: as §3; in short: as §2
T5 sequence (P15374 whole entry): T4 sequence (whole entry)

| Structure (SMILES) | IC50 [1] [µM] | further results |
| --- | --- | --- |
| Nc1ccc(-c2cn(Cc3cc(C(=O)O)cc(-c4ccccc4C(=O)O)c3)nn2)cc1 | 80.5 |  |
| CC(C(=O)O)c1ccc(C(=O)c2cccc(-c3ccccc3C(=O)O)c2)s1 (stereo not given) | 89.1 | Ratio IC50 [2]: 33 |
| Nc1cccc(-c2cn(Cc3cc(C(=O)O)cc(-c4ccccc4C(=O)O)c3)nn2)c1 | 72.6 |  |
| O=C(O)c1cc(Cn2cc(-c3cccnc3)nn2)cc(-c2ccccc2C(=O)O)c1 | 252 |  |
| CC(=O)Nc1ccc(-c2cn(Cc3cc(C(=O)O)cc(-c4ccccc4C(=O)O)c3)nn2)cc1 | 80.9 |  |
| CC(C(=O)O)c1ccc(C(=O)c2ccccc2)s1 (stereo not given) [TIAPROFENIC ACID] | 2950 |  |

Second part, led by results:

| IC50 [1] [µM] | Structure (SMILES) | further results |
| --- | --- | --- |
| 284 | Nc1ccc(-c2cn(Cc3cc(C(=O)O)cc(-c4ccc(C(=O)O)cc4)c3)nn2)cc1 |  |
| 32.9 | Nc1ccc(-c2cn(Cc3cc(C(=O)O)cc(-c4cccc(C(=O)O)c4)c3)nn2)cc1 | inhibition [3]: 70%; inhibition [4]: Active; inhibition [5]: Dose-dependent effect; IC50 [6]: 92 µM; inhibition [7]: Dose-dependent effect; IC50 [8]: 74 µM |
| 84.5 | NS(=O)(=O)Nc1ccc(-c2cn(Cc3cc(C(=O)O)cc(-c4ccccc4C(=O)O)c3)nn2)cc1 |  |
| 116 | Nc1ccc(-c2cn(Cc3cccc(-c4ccccc4C(=O)O)c3)nn2)cc1 |  |
| 215 | O=C(O)c1cc(Cn2cc(-c3ccc(NC(=O)c4ccccc4)cc3)nn2)cc(-c2ccccc2C(=O)O)c1 |  |
| 75.7 | CC(C(=O)O)c1ccc(C(=O)c2cccc(-c3occc3C(=O)O)c2)s1 (stereo not given) |  |
| 96.2 | CC(=O)Nc1cccc(-c2cn(Cc3cc(C(=O)O)cc(-c4ccccc4C(=O)O)c3)nn2)c1 |  |
